Consider three compounds from ChEMBL document CHEMBL1139409, “Pestalachlorides A-C, antifungal metabolites from the plant endophytic fungus Pestalotiopsis adusta” (Bioorg Med Chem, 2008).

pIC50: −log10 of the molar value. ≈ marks a conversion by molar mass, not a printed value.

Holding throughout (assay type): functional, organism-based
The test system of one assay is Verticillium albo-atrum. Description: Antifungal activity against Verticillium albo-atrum by Almar blue assay. The essentials: (§1)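 Plant pathogen strains from CGMCC, maintained on potato dextrose agar; inocula from broth cultures grown 25 °C for 48 h, final suspension 1 × 10^4 hyphae/mL. Samples from 10 mg/mL DMSO stock, serially diluted, in triplicate, with alamar blue indicator; incubated 28 °C for 48 h, fluorescence read at Ex/Em 544/590 nm. Inhibition rate plotted against concentration to give IC50 and MIC; NCCLS-based method.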

Another assay deals with Fusarium culmorum. Description: Antifungal activity against Fusarium culmorum by Almar blue assay. The essentials:
as §1

The next assay deals with Fusarium graminearum. Put plainly: Antifungal activity against Gibberella zeae by Almar blue assay. The essentials: as §1

As to `COc1c(Cl)c(C)c(Cl)c(O)c1C1NC(=O)c2c(O)cc(O)c(CC=C(C)C)c21` (racemic) [PESTALACHLORIDE A], the negative-log IC50 (pIC50) in the assay on Verticillium albo-atrum is 4.23; with Fusarium culmorum, 6.05; with Fusarium graminearum it was 4.26. Moreover, the MIC stood at 114 µM (≈ 50.1 µg/mL) against Verticillium albo-atrum, 7.2 µM (≈ 3.16 µg/mL) in the assay on Fusarium culmorum and 114 µM (≈ 50.1 µg/mL) against Fusarium graminearum.

As for `CC(C)=CCc1c(O)cc(O)c2c1C(=O)c1c(O)c(Cl)c(C)c(Cl)c1OC2` [PESTALACHLORIDE B], the pIC50 in the assay with Verticillium albo-atrum was 5.10; in the assay with Fusarium culmorum, 5.33; in the assay with Fusarium graminearum, 5.96. For the same compound, the MIC against Verticillium albo-atrum is 12.2 µM (≈ 4.99 µg/mL); in the assay on Fusarium culmorum, 49 µM (≈ 20.1 µg/mL); in the assay on Fusarium graminearum, 12.2 µM (≈ 4.99 µg/mL).

As to `COc1c(Cl)c(C)c(Cl)c2c1[C@H]1c3c(C=O)c(O)cc(O)c3C[C@@H]1C(C)(C)O2` (racemic) [PESTALACHLORIDE C], the pIC50 in the assay on Verticillium albo-atrum, with Fusarium culmorum and in the assay with Fusarium graminearum was under 3.93 in each case. Besides, the minimal inhibitory concentration (MIC) in the assay with Verticillium albo-atrum, against Fusarium culmorum and against Fusarium graminearum was over 237 µM in each case.

Usually pIC50 stands for the negative decadic logarithm of the IC50, by convention in mol/L. Low readings indicate a high IC50, high ones a low IC50. In general, MIC refers to the smallest concentration in the dilution series that meets the test's criterion for growth inhibition. A higher MIC goes with weaker potency.
